This note sets out measurements from ChEMBL document CHEMBL1145471, “Small molecule regulators of autophagy identified by an image-based high-throughput screen” (Proc Natl Acad Sci U S A, 2007).

Holding throughout (assay type): functional
Assay [1] deals with H4. As to the kind of experiment: Increase in light chain 3-GFP+ autophagosome vesicle number per cell in human H4 cells at 9.0 uM after 24 hrs by high throughput fluorescence microscopy relative to control. In short, it runs like this:
(§1)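 H4 cells stably expressing LC3-GFP, grown in DMEM with 10% FBS, penicillin/streptomycin and 2 mM L-glutamine at 37°C, 5% CO2. Cells were seeded in 96-well plates and exposed to library compounds at 3–12 μM for 24 h, then fixed in 4% paraformaldehyde and stained with 3 μg/ml DAPI. LC3-GFP spot number, size and intensity were measured by high-throughput fluorescence microscopy and expressed relative to DMSO. Triplicates, mean ± SD.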

Assay [2] concerns H4. As to the kind of experiment: Increase in light chain 3-GFP+ autophagosome vesicle area per cell in human H4 cells at 9.0 uM after 24 hrs by high throughput fluorescence microscopy relative to control. In short, it runs like this:
(§2)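 H4 cells stably expressing LC3-GFP, seeded in 96-well plates and exposed to compound for 24 h; screening concentrations were 3–12 μM, with rapamycin 0.22 μM and bafilomycin A1 0.40 μM. Cells fixed in 4% paraformaldehyde and stained with 3 μg/ml DAPI. Number, size and intensity of LC3-GFP spots measured by high-throughput fluorescence microscopy and expressed as percent of DMSO-treated wells. Rapamycin was the positive control. Triplicate wells, mean ± SD; experiments repeated three times.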

Assay [3] has as its system H4. The assay can be described thus: Increase in light chain 3-GFP+ autophagosome vesicle intensity per cell in human H4 cells at 9.0 uM after 24 hrs by high throughput fluorescence microscopy relative to control. The essentials: (§3)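 H4 cells stably expressing LC3-GFP were grown in DMEM with 10% FBS and 2 mM L-glutamine at 37°C, 5% CO2. They were exposed to each compound for 24 h, with DMSO as negative and rapamycin as positive control. Cells were then fixed in 4% paraformaldehyde and stained with 3 μg/ml DAPI. High-throughput fluorescence imaging scored LC3-GFP spot number, size and intensity, expressed relative to DMSO. Mean ± SD of triplicates; experiments repeated three times.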

Assay [4] relates to H4. As to the kind of experiment: Decrease in FYVE-RFP+ vesicle intensity per cell in human H4 cells after 2 hrs relative to control. Details: concentration or dose not given beside the values. The essentials: (§4)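 H4 cells stably expressing FYVE-RFP (H4-FYVE), grown in DMEM with 10% FBS, penicillin/streptomycin and 2 mM L-glutamine at 37°C, 5% CO2, seeded in 96-well plates and exposed to compound. Fixed in 4% paraformaldehyde, nuclei stained with 3 μg/ml DAPI, FYVE-RFP+ vesicles quantified by high-throughput fluorescence microscopy against DMSO control. Triplicate wells, mean ± SD.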

Assay [5] deals with H4. As to the kind of experiment: Decrease in FYVE-RFP+ vesicle intensity per cell in human H4 cells after 4 hrs relative to control. Further details: concentration or dose not given beside the values. In short, it runs like this: as §4
Assay [6] deals with H4. The assay can be described thus: Decrease in FYVE-RFP+ vesicle intensity per cell in human H4 cells after 8 hrs relative to control. Further details: concentration or dose not given beside the values. In short, it runs like this: as §4
Assay [7] deals with H4. As to the kind of experiment: Increase in long-lived protein degradation in human H4 cells after 1 hr relative to control. Details: concentration or dose not given beside the values.
In assay [8] the test system is H4. The assay can be described thus: Increase in long-lived protein degradation in human H4 cells after 2 hrs relative to control. Details: concentration or dose not given beside the values.
Assay [9] has as its system H4. The assay can be described thus: Increase in long-lived protein degradation in human H4 cells after 4 hrs relative to control. Details: concentration or dose not given beside the values.
Assay [10] relates to H4. As to the kind of experiment: Increase in long-lived protein degradation in human H4 cells after 24 hrs relative to control. Further details: concentration or dose not given beside the values.
Assay [11] relates to H4. The assay can be described thus: Induction of light chain 3-GFP level in human H4 cells at 9.0 uM after 24 hrs by high throughput fluorescence microscopy relative to control. In short, it runs like this: as §1
Assay [12] concerns H4. As to the kind of experiment: Increase in light chain 3-GFP+ autophagosome vesicle number per cell in human H4 cells at 5.0 uM after 24 hrs by high throughput fluorescence microscopy relative to control. The essentials: as §3
The test system of assay [13] is H4. The assay can be described thus: Increase in light chain 3-GFP+ autophagosome vesicle area per cell in human H4 cells at 5.0 uM after 24 hrs by high throughput fluorescence microscopy relative to control. In short, it runs like this:
as §2

Assay [14] relates to H4. As to the kind of experiment: Increase in light chain 3-GFP+ autophagosome vesicle intensity per cell in human H4 cells at 5.0 uM after 24 hrs by high throughput fluorescence microscopy relative to control. The essentials: as §3
Assay [15] deals with H4. As to the kind of experiment: Induction of light chain 3-GFP level in human H4 cells at 5.0 uM after 24 hrs by high throughput fluorescence microscopy relative to control. In short, it runs like this: (§5)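 H4 cells stably expressing LC3-GFP, kept in DMEM/10% FBS at 37°C, 5% CO2, were seeded in 96-well plates and exposed to compound for 24 h. Cells were then fixed in 4% paraformaldehyde and stained with 3 μg/ml DAPI. Automated fluorescence microscopy scored the number, size and intensity of LC3-GFP spots. Values are percent of DMSO wells, in triplicate, mean ± SD. Rapamycin served as positive control.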

Assay [16] concerns H4. As to the kind of experiment: Increase in light chain 3-GFP+ autophagosome vesicle number per cell in human H4 cells at 13.2 uM after 24 hrs by high throughput fluorescence microscopy relative to control. In short, it runs like this: (§6)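 H4 cells stably expressing LC3-GFP, seeded in 96-well plates and exposed to compound for 24 h; fixed in 4% paraformaldehyde, nuclei stained with 3 μg/ml DAPI. Automated fluorescence microscopy scored number, size and intensity of LC3-GFP spots; values expressed relative to DMSO-treated wells, rapamycin positive control. Triplicate wells, mean ± SD; experiments repeated three times.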

Assay [17] concerns H4. The assay can be described thus: Increase in light chain 3-GFP+ autophagosome vesicle area per cell in human H4 cells at 13.2 uM after 24 hrs by high throughput fluorescence microscopy relative to control. In short, it runs like this: as §6
The test system of assay [18] is H4. The assay can be described thus: Increase in light chain 3-GFP+ autophagosome vesicle intensity per cell in human H4 cells at 13.2 uM after 24 hrs by high throughput fluorescence microscopy relative to control. The essentials:
as §6

The test system of assay [19] is H4. The assay can be described thus: Induction of light chain 3-GFP level in human H4 cells at 13.2 uM after 24 hrs by high throughput fluorescence microscopy relative to control. The essentials:
as §5

Assay [20] relates to H4. As to the kind of experiment: Increase in light chain 3-GFP+ autophagosome vesicle number per cell in human H4 cells at 8.8 uM after 24 hrs by high throughput fluorescence microscopy relative to control. In short, it runs like this:
as §1

The test system of assay [21] is H4. As to the kind of experiment: Increase in light chain 3-GFP+ autophagosome vesicle area per cell in human H4 cells at 8.8 uM after 24 hrs by high throughput fluorescence microscopy relative to control. The essentials: as §2
Assay [22] deals with H4. The assay can be described thus: Increase in light chain 3-GFP+ autophagosome vesicle intensity per cell in human H4 cells at 8.8 uM after 24 hrs by high throughput fluorescence microscopy relative to control. In short, it runs like this: as §3
For assay [23], the system named is H4. The assay can be described thus: Effect on FYVE-RFP+ vesicle intensity per cell in human H4 cells after 2 hrs relative to control. Details: concentration or dose not given beside the values. In short, it runs like this:
as §4

In assay [24] the test system is H4. The assay can be described thus: Effect on FYVE-RFP+ vesicle intensity per cell in human H4 cells after 4 hrs relative to control. Details: concentration or dose not given beside the values. In short, it runs like this: as §4
In assay [25] the test system is H4. As to the kind of experiment: Effect on FYVE-RFP+ vesicle intensity per cell in human H4 cells after 8 hrs relative to control. Further details: concentration or dose not given beside the values. In short, it runs like this: as §4
Assay [26] has as its system H4. As to the kind of experiment: Induction of light chain 3-GFP level in human H4 cells at 8.8 uM after 24 hrs by high throughput fluorescence microscopy relative to control. In short, it runs like this:
as §1

For the molecule `O=C(Nc1ccccc1)c1cc([N+](=O)[O-])ccc1Cl`, the Activity in the assay on H4 [1] stood at 128.11%; in the assay on H4 [2], 137.98%; in the assay on H4 [3], 166.91%; in the assay on H4 [4], 40.32%; in the assay with H4 [5], 44.5%; in the assay with H4 [6], 29.9%. Also, the Activity turned out to be 106.33% with H4 [7]; 87.58% with H4 [8]; 93.22% with H4 [9]; 89.29% in the assay with H4 [10]; 105.38% with H4 [11].
`OCCN(CCO)c1nc(N2CCCCC2)c2nc(N(CCO)CCO)nc(N3CCCCC3)c2n1` [DIPYRIDAMOLE]: the Activity in the assay on H4 [12] came out at 170.2%; in the assay with H4 [13], 199.02%; in the assay on H4 [14], 213.63%; with H4 [4], 32.22%; in the assay on H4 [5], 30.25%; with H4 [6], 32.54%. Further, the Activity in the assay on H4 [7] was 82.64%; in the assay on H4 [8] it was 79.22%; in the assay on H4 [9] it was 81.07%; in the assay with H4 [10], 79.08%; with H4 [15] it was 158.96%.
For the molecule `O[C@H]1[C@H](O)[C@@H](O)CN2CC[C@H](O)[C@H]12` [CASTANOSPERMINE], the Activity in the assay on H4 [16] turned out to be 156.81%; with H4 [17] it was 174.29%; in the assay with H4 [18], 171.2%; in the assay with H4 [4], 37.35%; in the assay with H4 [5] it was 40.02%; with H4 [6], 36.45%. For the same molecule, the Activity with H4 [7] is reported as 83.53%; with H4 [8] it was 84.26%; in the assay on H4 [9] it was 88.75%; in the assay on H4 [10], 85.6%; with H4 [19], 157.35%.
On to `O=C(/C=C/c1ccc(O)c(O)c1)OCCc1ccccc1` [CAFFEIC ACID PHENETHYL ESTER], for which the Activity in the assay with H4 [20] is recorded as 147.15%; in the assay with H4 [21] it was 160.43%; in the assay with H4 [22], 150.18%; in the assay on H4 [23] it was 86.89%; in the assay on H4 [24] it was 71.17%; with H4 [25] it was 69.14%. Moreover, the Activity in the assay with H4 [7] was 122.08%; in the assay with H4 [8] it was 128.4%; in the assay with H4 [9], 120.18%; with H4 [10] it was 106.53%; in the assay with H4 [26], 146.2%.
